Assay results as given in ChEMBL document CHEMBL2396633, “Effects of cytoprotective antioxidants on lymphocytes from representative mitochondrial neurodegenerative diseases” (Bioorg Med Chem, 2013).
Active and inactive are the calls of the source. The rule behind the calls is not given here.

Key:
CCRF-CEM [1] = test: Cytoprotective activity against diethyl maleate-induced oxidative stress in human CCRF-CEM cells assessed as cell viability at 0.5 uM preincubated for 15 hrs prior to diethyl maleate-challenge measured after 6 hrs by hemocytometer-based assay; format: functional
Summary of the method: (§1)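 Cells seeded at 5 × 10⁵ cells/mL, preincubated with 0.5 or 2.5 µM compound at 37 °C, 5% CO₂, then given 5 mM diethyl maleate for 6 h. Viable cells counted by trypan blue exclusion on a hemocytometer. Viability expressed as % of untreated control. Three independent experiments in triplicate, mean ± S.E.M.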

Homo sapiens [2] = species: Homo sapiens; test: Cytoprotective activity against diethyl maleate-induced oxidative stress in Parkinson's disease patient GM15010 cells assessed as cell viability at 0.5 uM preincubated for 15 hrs prior to diethyl maleate-challenge measured after 6 hrs by hemocytometer-based assay; format: functional; summary of the method: as §1
Homo sapiens [3] = species: Homo sapiens; test: Cytoprotective activity against diethyl maleate-induced oxidative stress in Leigh's syndrome patient GM13740 cells assessed as cell viability at 0.5 uM preincubated for 15 hrs prior to diethyl maleate-challenge measured after 6 hrs by hemocytometer-based assay; format: functional; summary of the method: as §1
Homo sapiens [4] = species: Homo sapiens; test: Cytoprotective activity against diethyl maleate-induced oxidative stress in Alzheimer's disease patient AG06849 cells assessed as cell viability at 0.5 uM preincubated for 15 hrs prior to diethyl maleate-challenge measured after 6 hrs by hemocytometer-based assay; format: functional; summary of the method: as §1
GM15850 [5] = test: Cytoprotective activity against diethyl maleate-induced oxidative stress in Friedreich's ataxia disease patient GM15850 cells assessed as cell viability at 0.5 uM preincubated for 15 hrs prior to diethyl maleate-challenge measured after 6 hrs by hemocytometer-based assay; format: functional; conditions: Homo sapiens; summary of the method: as §1
Homo sapiens [6] = species: Homo sapiens; test: Cytoprotective activity against diethyl maleate-induced oxidative stress in Leber's optic atrophy disease patient GM10744 cells assessed as cell viability at 0.5 uM preincubated for 15 hrs prior to diethyl maleate-challenge measured after 6 hrs by hemocytometer-based assay; format: functional; summary of the method: as §1
Bos taurus [7] = species: Bos taurus; test: Inhibition of NADH-ubiquinone oxidoreductase in bovine heart mitochondria after 5 mins by spectrophotometric analysis relative to control
Summary of the method: (§2)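 Bovine heart submitochondrial particles, 12 µg, incubated 5 min at 39 °C with compound in 50 mM phosphate pH 7.4, 0.25 M sucrose, 1 mM MgCl₂, 2 mM KCN, plus antimycin A. Reaction started with 50 µM NADH and 50 µM coenzyme Q₁; NADH loss read at 340 nm. K_I derived. Mean of three experiments in triplicate.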

[8] = Inhibition of NADH-ubiquinone oxidoreductase in bovine heart mitochondria after 5 mins by spectrophotometric analysis; set-up: species or system Bos taurus; summary of the method: as §2
GM15850 [9] = test: Effect on total ATP level in Friedreich's ataxia disease patient GM15850 cells at 25 uM after 48 hrs by bioluminescence assay relative to control; format: functional, Homo sapiens
Summary of the method: (§3)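 Lymphocytes were adapted to glucose-free RPMI with 25 mM galactose for at least one week. Cells at 2 × 10⁵ cells/mL were given compound at final 5, 10 or 25 µM for 48 h at 37 °C, 5% CO₂. Total intracellular ATP was measured by luciferase bioluminescence kit and expressed as % of untreated control.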

GM15850 [10] = test: Effect on total ATP level in Friedreich's ataxia disease patient GM15850 cells at 10 uM after 48 hrs by bioluminescence assay relative to control; format: functional, Homo sapiens; summary of the method: as §3
GM15850 [11] = test: Effect on total ATP level in Friedreich's ataxia disease patient GM15850 cells at 5 uM after 48 hrs by bioluminescence assay relative to control; format: functional, Homo sapiens; summary of the method: as §3
[12] = Effect on total ATP level in Leber's optic atrophy disease patient GM10744 cells at 25 uM after 48 hrs by bioluminescence assay relative to control; format: functional, Homo sapiens; summary of the method: as §3
[13] = Effect on total ATP level in Leber's optic atrophy disease patient GM10744 cells at 10 uM after 48 hrs by bioluminescence assay relative to control; format: functional, Homo sapiens; summary of the method: as §3
[14] = Effect on total ATP level in Leber's optic atrophy disease patient GM10744 cells at 5 uM after 48 hrs by bioluminescence assay relative to control; format: functional, Homo sapiens; summary of the method: as §3
[15] = Effect on total ATP level in CoQ10-deficient human GM17932 cells at 25 uM after 48 hrs by bioluminescence assay relative to control; format: functional; summary of the method: as §3
[16] = Effect on total ATP level in CoQ10-deficient human GM17932 cells at 10 uM after 48 hrs by bioluminescence assay relative to control; format: functional; summary of the method: as §3
[17] = Effect on total ATP level in CoQ10-deficient human GM17932 cells at 5 uM after 48 hrs by bioluminescence assay relative to control; format: functional; summary of the method: as §3
Homo sapiens [18] = species: Homo sapiens; test: Antioxidant activity in Leber's optic atrophy disease patient GM10744 cells assessed as suppression of diethyl maleate-induced ROS generation at 0.025 to 2.5 uM preincubated for 18 hrs prior to diethyl maleate-challenge measured after 1 hr by FACS flow cytometric analysis in presence of DCFH-DA; format: functional
Summary of the method: (§4)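 Lymphocytes (Coriell, RPMI with 15% FBS) or CCRF-CEM cells (RPMI with 10% FBS), 2.5 × 10⁵ cells/mL, exposed to compounds for 18 h at 37 °C, then 5 mM diethyl maleate for 1 h. Cells washed in PBS, loaded with 10 µM DCFH-DA in PBS/10 mM glucose for 25 min at 37 °C in the dark. DCF read by flow cytometry (488 nm excitation, 530 nm emission). Mean ± S.E.M., three experiments in duplicate.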

Homo sapiens [19] = species: Homo sapiens; test: Antioxidant activity in Alzheimer's disease patient AG06849 cells assessed as suppression of diethyl maleate-induced ROS generation at 0.025 to 2.5 uM preincubated for 18 hrs prior to diethyl maleate-challenge measured after 1 hr by FACS flow cytometric analysis in presence of DCFH-DA; format: functional; summary of the method: as §4
CCRF-CEM [20] = test: Antioxidant activity in human CCRF-CEM cells assessed as suppression of diethyl maleate-induced ROS generation at 0.25 to 2.5 uM preincubated for 18 hrs prior to diethyl maleate-challenge measured after 1 hr by FACS flow cytometric analysis in presence of DCFH-DA; format: functional, cell-based; summary of the method: as §4
CCRF-CEM [21] = test: Antioxidant activity in human CCRF-CEM cells assessed as suppression of diethyl maleate-induced ROS generation preincubated for 18 hrs prior to diethyl maleate-challenge measured after 1 hr by FACS flow cytometric analysis in presence of DCFH-DA; format: functional, cell-based; summary of the method: as §4
Bos taurus [22] = species: Bos taurus; test: Inhibition of NADH oxidase activity of bovine heart mitochondrial […] at 5 uM after 5 mins by spectrophotometric analysis relative to control; values are per cent of control
Bos taurus [23] = species: Bos taurus; test: Inhibition of NADH oxidase activity of bovine heart mitochondrial […] at 1 uM after 5 mins by spectrophotometric analysis relative to control; values are per cent of control
Bos taurus [24] = species: Bos taurus; test: Inhibition of NADH oxidase activity of bovine heart mitochondrial […] at 10 uM after 5 mins by spectrophotometric analysis relative to control; values are per cent of control
CCRF-CEM [25] = test: Cytoprotective activity against diethyl maleate-induced oxidative stress in human CCRF-CEM cells assessed as cell viability at 2.5 uM preincubated for 15 hrs prior to diethyl maleate-challenge measured after 6 hrs by hemocytometer-based assay; format: functional; summary of the method: as §1
Homo sapiens [26] = species: Homo sapiens; test: Cytoprotective activity against diethyl maleate-induced oxidative stress in Parkinson's disease patient GM15010 cells assessed as cell viability at 2.5 uM preincubated for 15 hrs prior to diethyl maleate-challenge measured after 6 hrs by hemocytometer-based assay; format: functional; summary of the method: as §1
Homo sapiens [27] = species: Homo sapiens; test: Cytoprotective activity against diethyl maleate-induced oxidative stress in Leigh's syndrome patient GM13740 cells assessed as cell viability at 2.5 uM preincubated for 15 hrs prior to diethyl maleate-challenge measured after 6 hrs by hemocytometer-based assay; format: functional; summary of the method: as §1
Homo sapiens [28] = species: Homo sapiens; test: Cytoprotective activity against diethyl maleate-induced oxidative stress in Alzheimer's disease patient AG06849 cells assessed as cell viability at 2.5 uM preincubated for 15 hrs prior to diethyl maleate-challenge measured after 6 hrs by hemocytometer-based assay; format: functional; summary of the method: as §1
GM15850 [29] = test: Cytoprotective activity against diethyl maleate-induced oxidative stress in Friedreich's ataxia disease patient GM15850 cells assessed as cell viability at 2.5 uM preincubated for 15 hrs prior to diethyl maleate-challenge measured after 6 hrs by hemocytometer-based assay; format: functional; conditions: Homo sapiens; summary of the method: as §1
Homo sapiens [30] = species: Homo sapiens; test: Cytoprotective activity against diethyl maleate-induced oxidative stress in Leber's optic atrophy disease patient GM10744 cells assessed as cell viability at 2.5 uM preincubated for 15 hrs prior to diethyl maleate-challenge measured after 6 hrs by hemocytometer-based assay; format: functional; summary of the method: as §1
GM15850 [31] = test: Effect on total ATP level in Friedreich's ataxia disease patient GM15850 cells after 48 hrs by bioluminescence assay; format: functional; conditions: Homo sapiens; summary of the method: as §3
Homo sapiens [32] = species: Homo sapiens; test: Effect on total ATP level in CoQ10-deficient human GM17932 cells after 48 hrs by bioluminescence assay; format: functional; summary of the method: as §3
Homo sapiens [33] = species: Homo sapiens; test: Effect on total ATP level in Leber's optic atrophy disease patient GM10744 cells after 48 hrs by bioluminescence assay; format: functional; summary of the method: as §3
CCRF-CEM [34] = test: Antioxidant activity in human CCRF-CEM cells assessed as suppression of diethyl maleate-induced ROS generation at 0.025 to 2.5 uM preincubated for 18 hrs prior to diethyl maleate-challenge measured after 1 hr by FACS flow cytometric analysis in presence of DCFH-DA; format: functional, cell-based; summary of the method: as §4

Imax (Bos taurus [7]) | IC50 [8] | Ki [8] | SMILES | Activity (CCRF-CEM [1]) | Activity (Homo sapiens [2]) | Activity (Homo sapiens [3]) | Activity (Homo sapiens [4]) | Activity (GM15850 [5]) | Activity (Homo sapiens [6]) | Activity (GM15850 [9]) | Activity (GM15850 [10]) | Activity (GM15850 [11]) | Activity [12] | Activity [13] | Activity [14] | Activity [15] | Activity [16] | Activity [17] | Activity (Homo sapiens [18]) | Activity (Homo sapiens [19]) | other results
88% | 2 µM | 1.4 µM | CCCCCCCCCCc1nc(N(C)C)nc(C)c1O | Active | Active | Active | Active | Active | Active | 42.2% | 74.4% | 83.3% | 40.6% | 75% | 95.6% | 72.4% | 97.1% | 105.2% | Active | Active | Activity (CCRF-CEM [20]): Active; Activity (CCRF-CEM [21]): Dose-dependent effect; residual activity (Bos taurus [22]): 17.7%; residual activity (Bos taurus [23]): 35.4%; residual activity (Bos taurus [24]): 3.9%
84% | 6 µM | 4 µM | COC1=C(OC)C(=O)C(CCCCCCCCCCO)=C(C)C1=O [IDEBENONE] | inactive | inactive | inactive | inactive | inactive | inactive | 2.6% | 45.6% | 73% | 3% | 29.9% | 55.7% | 1.6% | 45.7% | 79.8% | Active | Active | Activity (CCRF-CEM [25]): Active; Activity (Homo sapiens [26]): Active; Activity (Homo sapiens [27]): Active; Activity (Homo sapiens [28]): Active; Activity (GM15850 [29]): Active; Activity (Homo sapiens [30]): Active; Activity (GM15850 [31]): Dose-dependent effect; Activity (Homo sapiens [32]): Dose-dependent effect; Activity (Homo sapiens [33]): Dose-dependent effect; Activity (CCRF-CEM [34]): Active; Activity (CCRF-CEM [21]): Dose-dependent effect; residual activity (Bos taurus [22]): 19.3%; residual activity (Bos taurus [23]): 57.4%; residual activity (Bos taurus [24]): 13.2%
84% | 198 µM | 141 µM | CCCCCCCCCCCCCCCCc1nc(N(C)C)nc(C)c1O | Active | Active | Active | Active | Active | Active | 74.7% | 90.3% | 95.3% | 83.4% | 95.6% | 102.7% | 95% | 103% | 108.2% | Active | Active | Activity (CCRF-CEM [20]): Active; Activity (CCRF-CEM [21]): Dose-dependent effect; residual activity (Bos taurus [22]): 88.6%; residual activity (Bos taurus [23]): 96.2%; residual activity (Bos taurus [24]): 76.9%
